# Square brackets hold non-standard residues; d marks the D form. Ends that are not written are not given here. Peptide text beside a SMILES is read from it. pT = C[C@@H](OP(=O)(O)O)[C@H](N)C(=O)O
# Biological target: T1, SA2-SCC1 (Homo sapiens, UniProt O60216+Q8N3U4)
# T1 sequence (Q8N3U4 80-1060): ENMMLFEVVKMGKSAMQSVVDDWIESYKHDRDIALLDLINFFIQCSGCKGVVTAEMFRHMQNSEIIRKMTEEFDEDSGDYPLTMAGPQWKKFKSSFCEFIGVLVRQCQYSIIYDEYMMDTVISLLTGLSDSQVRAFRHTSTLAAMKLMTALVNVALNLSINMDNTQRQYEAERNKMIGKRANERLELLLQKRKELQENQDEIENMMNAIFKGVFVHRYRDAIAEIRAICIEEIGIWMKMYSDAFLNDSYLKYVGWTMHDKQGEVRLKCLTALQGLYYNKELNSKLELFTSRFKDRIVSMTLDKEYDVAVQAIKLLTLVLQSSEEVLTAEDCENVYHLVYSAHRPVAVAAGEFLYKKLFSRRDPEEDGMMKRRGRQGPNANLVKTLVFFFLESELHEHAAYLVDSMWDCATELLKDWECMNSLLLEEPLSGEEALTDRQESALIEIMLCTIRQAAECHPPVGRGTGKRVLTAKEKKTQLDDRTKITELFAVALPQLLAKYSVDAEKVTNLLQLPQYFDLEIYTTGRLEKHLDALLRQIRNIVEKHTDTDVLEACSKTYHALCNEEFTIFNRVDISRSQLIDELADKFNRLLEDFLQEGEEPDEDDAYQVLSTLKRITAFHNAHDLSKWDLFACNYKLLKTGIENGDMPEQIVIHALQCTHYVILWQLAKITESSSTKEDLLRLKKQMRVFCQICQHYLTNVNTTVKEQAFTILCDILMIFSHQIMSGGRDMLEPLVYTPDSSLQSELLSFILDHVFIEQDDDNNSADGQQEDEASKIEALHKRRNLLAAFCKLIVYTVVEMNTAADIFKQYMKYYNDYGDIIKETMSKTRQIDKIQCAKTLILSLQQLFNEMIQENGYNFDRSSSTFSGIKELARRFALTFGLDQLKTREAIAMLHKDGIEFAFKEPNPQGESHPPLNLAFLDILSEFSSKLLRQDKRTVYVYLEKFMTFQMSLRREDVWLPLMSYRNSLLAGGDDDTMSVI
# T1 sequence (O60216 281-420): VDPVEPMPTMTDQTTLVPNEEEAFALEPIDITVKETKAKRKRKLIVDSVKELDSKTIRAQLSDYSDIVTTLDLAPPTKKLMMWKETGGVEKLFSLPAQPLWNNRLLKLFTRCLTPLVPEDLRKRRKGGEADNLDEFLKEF
# Assay: Isothermal titration calorimetry
# Details: ITC, 25°C, one site binding model
# Method in brief: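 Recombinant SA2-SCC1 from E. coli BL21(DE3), purified by Co2+ IMAC, MonoQ and Superdex 200. Protein and peptides were dialysed overnight at 4°C against 20 mM Tris pH 7.7, 150 mM NaCl, 0.5 mM TCEP. 50 μM SA2-SCC1 was placed in the cell and titrated with 500 μM peptide in 16 injections. Data were fitted to a one-site model; titrations were repeated three times.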
Molecule,N (binding stoichiometry),TΔS [kcal/mol],ΔG [kcal/mol],ΔH [kcal/mol]
"CC(C)C[C@H](NC(=O)[C@H](CC(N)=O)NC(=O)[C@H](Cc1ccccc1)NC(=O)[C@H](CC(N)=O)NC(=O)[C@H](Cc1ccc(O)cc1)NC(=O)[C@H](C)NC(=O)[C@H](CC(=O)O)NC(=O)[C@H](CC(N)=O)NC(=O)[C@@H](N)CO)C(=O)N[C@@H](CCC(=O)O)C(=O)N[C@@H](CCC(=O)O)C(=O)NCC(=O)N[C@H](C(=O)N[C@@H](Cc1c[nH]cn1)C(=O)N[C@@H](CC(C)C)C(=O)N[C@H](C(=O)N1CCC[C@H]1C(=O)N[C@@H](Cc1ccccc1)C(=O)N[C@@H](CCCNC(=N)N)C(=O)O)[C@@H](C)OP(=O)(O)O)C(C)C [Shugoshin 331-349 (pT346), reference compound] (H-SNDAYNFNLEEGVHL[pT]PFR-OH; N-terminus and C-terminus assumed)",0.89,-12.30,-7.69,-20.00
DVKLEFFGFEDHETGGDEGGSGSSNYKIKYFGFDDLSESED [Wapl 423-463],0.62,-0.54,-6.11,-6.66
NYKIKYFGFDDLSESE [Wapl 447-462],1.00,-1.20,-5.60,-6.81
SNDAYNFNLEE [Shugoshin 331-341],0.83,-4.02,-6.64,-10.67

# From publication PMC7035113 (Nature, 2020)
